In paper PMC3752283 (The Analyst, 2013):
Positions of bridges follow the written chain, without caps; N, C: chain ends. Non-standard residues stand in square brackets, D forms with d. Residues, ends and D or L forms follow the SMILES beside them. *: point of attachment. 6FAM = O=C1OC2(c3ccc(O)cc3Oc3cc(O)ccc32)c2cc(C(=O)*)ccc21; PEG3 = NCCOCCOCCOCCC(=O)O

Experiment: Lysate degradation assay
Type: in vitro ADME, mouse
Conditions: for time for 90% degradation of the peptide: Baf/BCR-ABL cell lysate, 3 mg mL^-1 protein, 2 μM peptide, 37 °C, CE-LIF; for half-life at 2 μM: mouse, Baf/BCR-ABL cell lysate (cytosolic), pH 7.4
How it was run: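 Mouse B-cell lymphoma Baf/BCR-ABL cells washed and resuspended in cold ECB (pH 7.4), then lysed by three cycles of liquid nitrogen (1 min) and 37 °C thaw; supernatant kept after 14,000 × g, 4 °C, 5 min. Peptide at 2 μM in lysate (3 mg mL−1 protein), 37 °C, triplicate. Timed aliquots quenched with HCl (100 mM final) and 95 °C for 4 min. Intact fraction = intact-peak area / total peak area.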

Structure (SMILES) | time for 90% degradation of the peptide | half-life at 2 μM | increase in half-life over the control peptide (Baf/BCR-ABL cytosolic lysate)
CC[C@H](C)[C@H](NC(=O)[C@H](C)NC(=O)[C@H](CCC(=O)O)NC(=O)[C@H](CCCCNC(=O)c1ccc2c(c1)C1(OC2=O)c2ccc(O)cc2Oc2cc(O)ccc21)NC(=O)CCOCCOCCOCCNC(=O)CCOCCOCCOCCNC(=O)[C@@H]1CSCC(=O)N[C@@H](Cc2c[nH]c3ccccc23)C(=O)N2CCC[C@@H]2C(=O)NCC(=O)N[C@@H](CCCNC(=N)N)C(=O)N1)C(=O)N[C@@H](Cc1ccc(O)cc1)C(=O)N[C@@H](C)C(=O)N[C@@H](C)C(=O)N1CCC[C@H]1C(=O)N[C@@H](Cc1ccccc1)C(=O)N[C@@H](C)C(=O)N[C@@H](CCCCN)C(=O)N[C@@H](CCCCN)C(=O)N[C@@H](CCCCN)C(N)=O [Peptide 4] ({CH2CO}-W[dP]GRC[PEG3][PEG3]K(6FAM)EAIYAAPFAKKK-NH2; thioether N-5) | 25 min | 9.2 ± 1.2 min | –
CC[C@H](C)[C@H](NC(=O)[C@H](C)NC(=O)[C@H](CCC(=O)O)NC(=O)[C@H](CCCCNC(=O)c1ccc2c(c1)C1(OC2=O)c2ccc(O)cc2Oc2cc(O)ccc21)NC(=O)CCOCCOCCOCCNC(=O)CCOCCOCCOCCNC(=O)[C@H](CCCNC(=N)N)NC(=O)CNC(=O)[C@H]1CCCN1C(=O)[C@@H](N)Cc1c[nH]c2ccccc12)C(=O)N[C@@H](Cc1ccc(O)cc1)C(=O)N[C@@H](C)C(=O)N[C@@H](C)C(=O)N1CCC[C@H]1C(=O)N[C@@H](Cc1ccccc1)C(=O)N[C@@H](C)C(=O)N[C@@H](CCCCN)C(=O)N[C@@H](CCCCN)C(=O)N[C@@H](CCCCN)C(N)=O [Peptide 2] (H-W[dP]GR[PEG3][PEG3]K(6FAM)EAIYAAPFAKKK-NH2; N-terminus assumed) | ≤ 10 min | 4.8 ± 0.4 min | ~10 fold
